Assay results collected from several papers.
Compare with care: the assays were run in different laboratories.
Target: Glycogen synthase kinase-3 beta (GSK3B, Homo sapiens, UniProt P49841)

SMILES	test	setting	measurement	value
Cc1ncc([N+](=O)[O-])n1CCO	enzyme activity, inhibitor, ADP detection	100 µM	inhibition	32.8%
CCCOc1ccc([C@H]2[C@H](C(=O)O)[C@@H](c3ccc4c(c3)OCO4)CN2CC(=O)Nc2c(CC)cccc2CC)cc1	cell-free assay, competition with immobilised ligand	1 µM	remaining binding	73%
Nc1nc(Nc2ccc(S(N)(=O)=O)cc2)nn1C(=O)c1c(F)cccc1F	cell-free assay	0.5 µM	remaining signal	22%
Cc1nc(C2CCN(C(=O)c3ccc(OC(F)(F)F)cc3N)CC2)c2ncc(N3CCN(C)CC3)cc2n1	cell-free assay, competition with immobilised ligand	1 µM	remaining binding	100%
FC(F)(F)Oc1cccc(-c2cnc3ccc(-c4ccncc4)nn23)c1	enzyme activity, inhibitor, radiometric	5 µM	activity vs control	98%
Cn1c(=O)n(-c2ccc(C(C)(C)C#N)cc2)c2c3cc(-c4cnc5ccccc5c4)ccc3ncc21	enzyme activity, inhibitor	10 µM	remaining activity	76%
Cn1sc(=O)n(Cc2ccccc2)c1=O	cell-free assay	0.5 µM	remaining signal	114%
Cc1cnc(C(=O)NCCc2ccc(S(=O)(=O)NC(=O)NC3CCCCC3)cc2)cn1	enzyme activity, inhibitor, ADP detection	100 µM	inhibition	45.4%
COc1cc(Nc2cnc(C#N)c(O[C@H](C)CN(C)C)n2)ncc1-c1cnn(C)c1	enzyme activity, inhibitor, radiometric	1 µM	remaining activity	90%
O=C(Nc1cnn(-c2csc(C(=O)NC3COC3)c2)c1)Nc1ccccc1Cl	enzyme activity, inhibitor	5 µM	remaining activity	95%
Cc1cnc(NC2CCOCC2)nc1-n1cnc(C(=O)NC(CN)c2cc(F)cc(Cl)c2)c1 (stereo not drawn)	enzyme activity, inhibitor, radiometric	1 µM	remaining activity	7%
C[C@@H]1CN(c2cc(-c3nn(C)c4ccc(OC5(C)CC5)cc34)ncn2)C[C@H](C)O1	cell-free assay, competition with immobilised ligand	1 µM	remaining binding	91%
CNC(=O)c1cc(Oc2ccc(NC(=O)Nc3ccc(Cl)c(C(F)(F)F)c3)cc2)ccn1	cell-free assay	0.5 µM	remaining signal	101%
COc1ccc([C@H]2COc3c(ccc(O)c3OC)C2)c(OC)c1O	enzyme activity, inhibitor, ADP detection	100 µM	inhibition	15.7%
CN(C)C1CCN(CC#Cc2nn(C3CCCC3)c3nc(NCc4ccccc4)ncc23)C1 (stereo not drawn)	enzyme activity, inhibitor, FRET	10 µM	inhibition	7%
Cn1cc(Cl)c2c(Oc3c(F)cc(Nc4cc(Cl)nc(N)n4)cc3F)ccnc21	cell-free assay, competition with immobilised ligand	0.1 µM	remaining binding	90%
OCc1ccccn1	enzyme activity, inhibitor, ADP detection	100 µM	inhibition	4.4%
Cc1ccc(C(=O)NCc2ccsc2)cc1C#Cc1cn(C(C)C)c2ncnc(N)c12	enzyme activity, inhibitor	1 µM	activity vs control	102%

SMILES	test	setting	measurement	value
CCC(=O)N[C@H]1CC[C@@H](C(=O)N(C)c2ccc(-c3nc4ccccc4o3)cc2)C1	cell-free assay, competition with immobilised ligand	1 µM	remaining binding	81%
Cc1cccc(C)c1NC(=O)c1ccccc1C(=O)O	enzyme activity, inhibitor, ADP detection	100 µM	inhibition	18.9%
Oc1cccc(-c2nc(N3CCOCC3)c3oc4ncccc4c3n2)c1	enzyme activity, inhibitor	10 µM	remaining activity	48%
O=C(Nc1cnn(-c2csc(C(=O)NC3COC3)c2)c1)Nc1c(F)cccc1Cl	enzyme activity, inhibitor	5 µM	remaining activity	95.7%
CS(=O)(=O)NCC[C@H](NC(=O)c1cncc2c1cnn2-c1ccc(F)cc1)c1ccnc(S(C)(=O)=O)c1	cell-free assay, competition with immobilised ligand	1 µM	remaining binding	100%
CC1CCc2c(N3CCC(O)CC3)c(F)cc3c(=O)c(C(=O)O)cn1c23 (stereo not drawn)	enzyme activity, inhibitor, ADP detection	100 µM	inhibition	46.1%
N#CCCc1ccc2c(c1)-c1[nH]c3ccc([N+](=O)[O-])cc3c1CC(=O)N2	cell-free assay	0.5 µM	remaining signal	2.71%
Cc1ccc(C(=O)Nc2ccc(CN3CCN(C)CC3)c(C(F)(F)F)c2)cc1C#Cc1cnc2cccnn12	enzyme activity, inhibitor	23.5 nM	remaining activity	92%
O=c1c2ccccc2[nH]c(=S)n1CCN1CCC(=C(c2ccc(F)cc2)c2ccc(F)cc2)CC1	enzyme activity, inhibitor	0.5 µM	remaining activity	112%
COc1cc(Cl)c(C(=O)N[C@@H](CN[C@H]2CC[C@@H](N)CC2)Cc2ccc(C#N)cc2)cc1-c1ccc(CN[C@H](C)c2ccc(C)cc2)o1	enzyme activity, inhibitor	1 µM	remaining activity	101%
O=C1Nc2ccc(Cl)cc2C1=Cc1cc(Cl)c(O)c(Cl)c1	cell-free assay	0.5 µM	remaining signal	80.8%
Nc1ncnc2c1ncn2[C@@H]1O[C@H](COP(=O)(O)OP(=O)(O)OP(=O)(O)O)[C@@H](O)[C@H]1O	enzyme activity, substrate, radiometric		Km	9.3 µM
O=C(O)[C@H]1[C@H](Cn2nnc3ccccc3c2=O)CC[C@@H]1C(=O)c1ccc(OCCC2CCOCC2)cc1	cell-free assay, competition with immobilised ligand	1 µM	remaining binding	100%
O=C(O)c1cc(-c2ccc(F)cc2F)ccc1O	enzyme activity, inhibitor, ADP detection	100 µM	inhibition	38.6%
CC(C)n1cnc2c(Nc3cccc(Cl)c3)nc(NCCO)nc21	cell-free assay	0.5 µM	remaining signal	96%
CN(C)c1ncnc(-c2ccc3nc(Nc4cc(CN5CCN(C(=O)CC(F)(F)F)CC5)ccn4)[nH]c3c2)c1Cl	cell-free assay, competition with immobilised ligand	1 µM	remaining binding	100%
COc1ccc(CNC(=O)Nc2ncc([N+](=O)[O-])s2)cc1	cell-free assay	0.5 µM	remaining signal	40.2%
COc1cc(-c2coc3cc(O)c(OC)c(O)c3c2=O)cc(O)c1OC	enzyme activity, inhibitor, ADP detection	100 µM	inhibition	29%
